Source: ChEMBL document CHEMBL4689842, “EUbOPEN Chemogenomics Library wave 1” (2021)

Tested on: HEK-293T
Assay: Multiplex assay against HEK293T;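 for Population Tubulin-Different-Phenotype (%): share of the cells with healthy nuclei that show this phenotype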
Assay type: toxicity, cell-based
Conditions: human
Outline: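 Phenotypes for tubulin, mitochondrial mass and membrane permeability are expressed as per cents of healthy-nucleus cells. Cells were stained live at seeding with Hoechst33342, BioTracker Green Microtubule Cytoskeleton Dye, MitoTracker Red and Annexin V Alexa Fluor 680, then imaged after compound addition on a CQ1 microscope at 37°C and 5% CO2. Machine-learning gating in CellPathfinder separated Hoechst high-intensity objects from normal cells, divided normal cells by nuclear state (healthy, pyknosed, fragmented) and divided pyknosed cells into mitotic or apoptotic.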

[1] = 12 h, 1 µM, compound concentration 1 uM, replicate 1
[2] = 12 h, 1 µM, compound concentration 1 uM, replicate 2
[3] = 12 h, 10 µM, compound concentration 10 uM, replicate 1
[4] = 12 h, 10 µM, compound concentration 10 uM, replicate 2
[5] = 24 h, 1 µM, compound concentration 1 uM, replicate 1
[6] = 24 h, 1 µM, compound concentration 1 uM, replicate 2
[7] = 24 h, 10 µM, compound concentration 10 uM, replicate 1
[8] = 24 h, 10 µM, compound concentration 10 uM, replicate 2
[9] = 48 h, 1 µM, compound concentration 1 uM, replicate 1
[10] = 48 h, 1 µM, compound concentration 1 uM, replicate 2
[11] = 48 h, 10 µM, compound concentration 10 uM, replicate 1
[12] = 48 h, 10 µM, compound concentration 10 uM, replicate 2

COc1cc2ncn(-c3cc(OCc4ccccc4C(F)(F)F)c(C(N)=O)s3)c2cc1OC [GW843682X]
Population Apoptotic (%) [1]: 62%
Population Fragmented Nuclei (%) [1]: 14%
Population Healthy Nuclei (%) [1]: 44%
Population Hoechst High Intensity Objects (%) [1]: 13%
Population Membrane Permeable-Phenotype (%) [1]: 5%
Population Mitochondria Different-Phenotype (%) [1]: 84%
Population Mitotic Cells (%) [1]: 37%
Population Normal (%) [1]: 86%
Population Pyknosed Nuclei (%) [1]: 40%
Population Tubulin-Different-Phenotype (%) [1]: 64%
Total Cell Count [1]: 252
Population Apoptotic (%) [2]: 25%
Population Fragmented Nuclei (%) [2]: 4%
Population Healthy Nuclei (%) [2]: 38%
Population Hoechst High Intensity Objects (%) [2]: 2%
Population Membrane Permeable-Phenotype (%) [2]: 11%
Population Mitochondria Different-Phenotype (%) [2]: 34%
Population Mitotic Cells (%) [2]: 74%
Population Normal (%) [2]: 97%
Population Pyknosed Nuclei (%) [2]: 56%
Population Tubulin-Different-Phenotype (%) [2]: 47%
Total Cell Count [2]: 208
Population Apoptotic (%) [3]: 57%
Population Fragmented Nuclei (%) [3]: 12%
Population Healthy Nuclei (%) [3]: 54%
Population Hoechst High Intensity Objects (%) [3]: 14%
Population Membrane Permeable-Phenotype (%) [3]: 9%
Population Mitochondria Different-Phenotype (%) [3]: 97%
Population Mitotic Cells (%) [3]: 42%
Population Normal (%) [3]: 85%
Population Pyknosed Nuclei (%) [3]: 33%
Population Tubulin-Different-Phenotype (%) [3]: 97%
Total Cell Count [3]: 272
Population Apoptotic (%) [4]: 31%
Population Fragmented Nuclei (%) [4]: 11%
Population Healthy Nuclei (%) [4]: 50%
Population Hoechst High Intensity Objects (%) [4]: 4%
Population Membrane Permeable-Phenotype (%) [4]: 11%
Population Mitochondria Different-Phenotype (%) [4]: 88%
Population Mitotic Cells (%) [4]: 68%
Population Normal (%) [4]: 96%
Population Pyknosed Nuclei (%) [4]: 38%
Population Tubulin-Different-Phenotype (%) [4]: 99%
Total Cell Count [4]: 250
Population Apoptotic (%) [5]: 56%
Population Fragmented Nuclei (%) [5]: 11%
Population Healthy Nuclei (%) [5]: 39%
Population Hoechst High Intensity Objects (%) [5]: 19%
Population Membrane Permeable-Phenotype (%) [5]: 7%
Population Mitochondria Different-Phenotype (%) [5]: 81%
Population Mitotic Cells (%) [5]: 43%
Population Normal (%) [5]: 80%
Population Pyknosed Nuclei (%) [5]: 49%
Population Tubulin-Different-Phenotype (%) [5]: 73%
Total Cell Count [5]: 252
Population Apoptotic (%) [6]: 24%
Population Fragmented Nuclei (%) [6]: 5%
Population Healthy Nuclei (%) [6]: 41%
Population Hoechst High Intensity Objects (%) [6]: 4%
Population Membrane Permeable-Phenotype (%) [6]: 3%
Population Mitochondria Different-Phenotype (%) [6]: 43%
Population Mitotic Cells (%) [6]: 75%
Population Normal (%) [6]: 95%
Population Pyknosed Nuclei (%) [6]: 53%
Population Tubulin-Different-Phenotype (%) [6]: 65%
Total Cell Count [6]: 205
Population Apoptotic (%) [7]: 71%
Population Fragmented Nuclei (%) [7]: 11%
Population Healthy Nuclei (%) [7]: 57%
Population Hoechst High Intensity Objects (%) [7]: 15%
Population Membrane Permeable-Phenotype (%) [7]: 6%
Population Mitochondria Different-Phenotype (%) [7]: 96%
Population Mitotic Cells (%) [7]: 28%
Population Normal (%) [7]: 84%
Population Pyknosed Nuclei (%) [7]: 31%
Population Tubulin-Different-Phenotype (%) [7]: 90%
Total Cell Count [7]: 270
Population Apoptotic (%) [8]: 57%
Population Fragmented Nuclei (%) [8]: 14%
Population Healthy Nuclei (%) [8]: 53%
Population Hoechst High Intensity Objects (%) [8]: 3%
Population Membrane Permeable-Phenotype (%) [8]: 3%
Population Mitochondria Different-Phenotype (%) [8]: 95%
Population Mitotic Cells (%) [8]: 42%
Population Normal (%) [8]: 96%
Population Pyknosed Nuclei (%) [8]: 32%
Population Tubulin-Different-Phenotype (%) [8]: 96%
Total Cell Count [8]: 264
Population Apoptotic (%) [9]: 53%
Population Fragmented Nuclei (%) [9]: 17%
Population Healthy Nuclei (%) [9]: 31%
Population Hoechst High Intensity Objects (%) [9]: 17%
Population Membrane Permeable-Phenotype (%) [9]: 3%
Population Mitochondria Different-Phenotype (%) [9]: 84%
Population Mitotic Cells (%) [9]: 46%
Population Normal (%) [9]: 82%
Population Pyknosed Nuclei (%) [9]: 50%
Population Tubulin-Different-Phenotype (%) [9]: 72%
Total Cell Count [9]: 248
Population Apoptotic (%) [10]: 55%
Population Fragmented Nuclei (%) [10]: 7%
Population Healthy Nuclei (%) [10]: 63%
Population Hoechst High Intensity Objects (%) [10]: 2%
Population Membrane Permeable-Phenotype (%) [10]: 13%
Population Mitochondria Different-Phenotype (%) [10]: 36%
Population Mitotic Cells (%) [10]: 44%
Population Normal (%) [10]: 97%
Population Pyknosed Nuclei (%) [10]: 29%
Population Tubulin-Different-Phenotype (%) [10]: 67%
Total Cell Count [10]: 220
Population Apoptotic (%) [11]: 72%
Population Fragmented Nuclei (%) [11]: 18%
Population Healthy Nuclei (%) [11]: 46%
Population Hoechst High Intensity Objects (%) [11]: 12%
Population Membrane Permeable-Phenotype (%) [11]: 3%
Population Mitochondria Different-Phenotype (%) [11]: 96%
Population Mitotic Cells (%) [11]: 27%
Population Normal (%) [11]: 87%
Population Pyknosed Nuclei (%) [11]: 34%
Population Tubulin-Different-Phenotype (%) [11]: 85%
Total Cell Count [11]: 260
Population Apoptotic (%) [12]: 59%
Population Fragmented Nuclei (%) [12]: 7%
Population Healthy Nuclei (%) [12]: 42%
Population Hoechst High Intensity Objects (%) [12]: 4%
Population Membrane Permeable-Phenotype (%) [12]: 7%
Population Mitochondria Different-Phenotype (%) [12]: 92%
Population Mitotic Cells (%) [12]: 40%
Population Normal (%) [12]: 95%
Population Pyknosed Nuclei (%) [12]: 50%
Population Tubulin-Different-Phenotype (%) [12]: 92%
Total Cell Count [12]: 247
